For one test, the target named is Butyrylcholinesterase (Rattus norvegicus, UniProt Q9JKC1). Briefly: Inhibition of BChE in rat serum after 15 mins by modified Ellman's method. The format is cell-free. The essentials: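 Enzyme source was rat serum. Substrate butyrylthiocholine iodide 0.4 mmol/L in sodium phosphate buffer ([…]). Serum was incubated with the test compound at several concentrations at 37 °C for 15 min. Activity was read spectrophotometrically by a modified Ellman method, with IC50 derived from the concentration series.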
Background: In Ellman's method for cholinesterases, released thiocholine reacts with DTNB.

A further test deals with T1, Acetylcholinesterase (Rattus norvegicus, UniProt P37136).
T1 sequence (P37136 whole entry): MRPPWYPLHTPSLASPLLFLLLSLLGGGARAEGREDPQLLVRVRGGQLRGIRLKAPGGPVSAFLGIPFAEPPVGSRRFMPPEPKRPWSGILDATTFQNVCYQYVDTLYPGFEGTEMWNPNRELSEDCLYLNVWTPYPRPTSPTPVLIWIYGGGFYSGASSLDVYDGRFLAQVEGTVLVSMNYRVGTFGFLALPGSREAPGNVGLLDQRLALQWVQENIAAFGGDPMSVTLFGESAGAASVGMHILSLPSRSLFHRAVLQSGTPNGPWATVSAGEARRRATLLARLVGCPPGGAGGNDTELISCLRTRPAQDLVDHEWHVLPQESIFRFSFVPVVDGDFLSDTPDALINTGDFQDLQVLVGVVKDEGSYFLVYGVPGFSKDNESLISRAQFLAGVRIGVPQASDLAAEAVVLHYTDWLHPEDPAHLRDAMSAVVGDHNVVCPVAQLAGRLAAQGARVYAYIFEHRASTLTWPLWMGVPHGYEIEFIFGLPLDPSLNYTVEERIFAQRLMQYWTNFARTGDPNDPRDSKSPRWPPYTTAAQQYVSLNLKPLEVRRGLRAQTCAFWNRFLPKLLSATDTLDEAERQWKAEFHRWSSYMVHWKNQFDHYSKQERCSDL
Briefly: Inhibition of AChE in rat cortex after 15 mins by modified Ellman's method.

IC50 data for 24 compounds are collected here from ChEMBL document CHEMBL1152562, “Design, synthesis and evaluation of flavonoid derivatives as potent AChE inhibitors” (Bioorg Med Chem, 2009).

Bounds are passed on as bounds.

Sequence of Butyrylcholinesterase (Q9JKC1 whole entry): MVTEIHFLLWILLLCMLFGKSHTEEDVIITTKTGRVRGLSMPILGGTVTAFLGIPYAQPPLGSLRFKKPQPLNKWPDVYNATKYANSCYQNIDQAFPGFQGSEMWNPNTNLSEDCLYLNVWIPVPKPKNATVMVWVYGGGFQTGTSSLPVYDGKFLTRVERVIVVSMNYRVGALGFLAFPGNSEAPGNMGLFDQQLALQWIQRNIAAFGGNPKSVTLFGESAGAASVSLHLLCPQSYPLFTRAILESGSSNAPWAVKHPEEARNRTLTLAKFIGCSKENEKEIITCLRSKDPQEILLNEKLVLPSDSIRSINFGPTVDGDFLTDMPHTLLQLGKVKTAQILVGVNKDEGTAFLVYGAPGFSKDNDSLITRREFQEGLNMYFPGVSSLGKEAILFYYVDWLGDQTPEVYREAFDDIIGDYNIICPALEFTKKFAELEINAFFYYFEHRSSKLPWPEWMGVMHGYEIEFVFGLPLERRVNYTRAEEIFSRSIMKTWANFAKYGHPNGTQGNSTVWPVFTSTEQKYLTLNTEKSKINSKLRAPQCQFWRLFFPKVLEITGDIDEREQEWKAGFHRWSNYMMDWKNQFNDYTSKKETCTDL

As to `COc1cc2oc(-c3ccc(CN4CCCC4)cc3)cc(=O)c2cc1OC`, the IC50 against Butyrylcholinesterase worked out at 89.7 µM; on Acetylcholinesterase it was 0.055 µM.

`CCN(C)Cc1ccc(/C=C/C(=O)c2cc(OC)c(OC)cc2O)cc1`: the IC50 at Butyrylcholinesterase is more than 100 µM; against Acetylcholinesterase it was 0.126 µM.

`CCN(CC)Cc1ccc(/C=C/C(=O)c2cc(OC)c(OC)cc2O)cc1`: the IC50 against Butyrylcholinesterase is more than 100 µM; on Acetylcholinesterase, 0.103 µM.

Regarding `CCN(CC)Cc1cccc(/C=C/C(=O)c2cc(OC)c(OC)cc2O)c1`, the figures for the IC50 at Butyrylcholinesterase and against Acetylcholinesterase were more than 100 µM and 1.61 µM, respectively.

On to `COc1cc(O)c(C(=O)/C=C/c2ccc(CN3CCCC3)cc2)cc1OC`, for which the IC50 is more than 100 µM on Butyrylcholinesterase and 0.037 µM on Acetylcholinesterase.

Turning to `COc1cc(O)c(C(=O)/C=C/c2cccc(CN3CCCC3)c2)cc1OC`, the half-inhibitory concentration (IC50) was found to be 77.3 µM at Butyrylcholinesterase and 0.047 µM at Acetylcholinesterase.

For the compound `COc1cc(O)c(C(=O)/C=C/c2ccc(CN3CCCCC3)cc2)cc1OC`, the values for the IC50 against Butyrylcholinesterase and against Acetylcholinesterase were more than 100 µM and 0.122 µM, respectively.

As for `CCN(C)Cc1ccc(-c2cc(=O)c3cc(OC)c(OC)cc3o2)cc1`, the IC50 at Butyrylcholinesterase was more than 100 µM; against Acetylcholinesterase, 0.336 µM.

On to `CCN(CC)Cc1ccc(-c2cc(=O)c3cc(OC)c(OC)cc3o2)cc1`, for which the results for the IC50 on Butyrylcholinesterase and against Acetylcholinesterase were 64.6 µM and 0.639 µM, respectively.

For the compound `CCN(CC)Cc1cccc(-c2cc(=O)c3cc(OC)c(OC)cc3o2)c1`, the results for the IC50 against Butyrylcholinesterase and against Acetylcholinesterase were more than 100 µM and 5.99 µM, respectively.

`COc1cc2oc(-c3cccc(CN4CCCC4)c3)cc(=O)c2cc1OC`: the IC50 at Butyrylcholinesterase was more than 100 µM; against Acetylcholinesterase, 0.704 µM.

For `COc1cc2oc(-c3ccc(CN4CCCCC4)cc3)cc(=O)c2cc1OC`, the IC50 was found to be 75.2 µM on Butyrylcholinesterase and 0.034 µM at Acetylcholinesterase.

In the case of `CCN(C)Cc1ccc(C2CC(=O)c3cc(OC)c(OC)cc3O2)cc1` (stereo not drawn), the IC50 is more than 100 µM against Butyrylcholinesterase and 4.67 µM against Acetylcholinesterase.

For the compound `CCN(CC)Cc1ccc(C2CC(=O)c3cc(OC)c(OC)cc3O2)cc1` (stereo not drawn), the IC50 against Butyrylcholinesterase was more than 100 µM; against Acetylcholinesterase it was 4.97 µM.

Consider `CCN(CC)Cc1cccc(C2CC(=O)c3cc(OC)c(OC)cc3O2)c1` (stereo not drawn), for which the IC50 is more than 100 µM on Butyrylcholinesterase and 172 µM at Acetylcholinesterase.

`COc1cc2c(cc1OC)C(=O)CC(c1ccc(CN3CCCC3)cc1)O2` (stereo not drawn): the IC50 turned out to be 68.2 µM on Butyrylcholinesterase and 1.24 µM at Acetylcholinesterase.

As to `COc1cc2c(cc1OC)C(=O)CC(c1cccc(CN3CCCC3)c1)O2` (stereo not drawn), the results for the IC50 against Butyrylcholinesterase and on Acetylcholinesterase were more than 100 µM and 5.36 µM, respectively.

As for `COc1cc2c(cc1OC)C(=O)CC(c1ccc(CN3CCCCC3)cc1)O2` (stereo not drawn), the values for the IC50 at Butyrylcholinesterase and at Acetylcholinesterase were 48 µM and 0.248 µM, respectively.

Regarding `CCN(C)Cc1ccc(-c2coc3cc(OC)c(OC)cc3c2=O)cc1`, the IC50 at Butyrylcholinesterase came to 61 µM; on Acetylcholinesterase, 0.171 µM.

With `CCN(CC)Cc1ccc(-c2coc3cc(OC)c(OC)cc3c2=O)cc1`, the IC50 was more than 100 µM against Butyrylcholinesterase and 0.599 µM against Acetylcholinesterase.

In the case of `CCN(CC)Cc1cccc(-c2coc3cc(OC)c(OC)cc3c2=O)c1`, the IC50 against Butyrylcholinesterase was more than 100 µM; against Acetylcholinesterase it was 0.56 µM.

`COc1cc2occ(-c3ccc(CN4CCCC4)cc3)c(=O)c2cc1OC`: the IC50 against Butyrylcholinesterase came out at 18.3 µM; against Acetylcholinesterase, 0.004 µM.

For `COc1cc2occ(-c3cccc(CN4CCCC4)c3)c(=O)c2cc1OC`, the IC50 was more than 100 µM against Butyrylcholinesterase and 0.07 µM on Acetylcholinesterase.

In the case of `COc1cc2occ(-c3ccc(CN4CCCCC4)cc3)c(=O)c2cc1OC`, the IC50 against Butyrylcholinesterase was more than 100 µM; at Acetylcholinesterase it was 0.068 µM.

As a reminder, the IC50 is the midpoint of a concentration-inhibition curve. Higher therefore signals a need for much substance.
